From the EternaBench riboswitch data

System: MS2 coat protein
Test: apparent Kd, MS2 coat protein; higher = weaker binding; RNA-MaP array; FMN 200 µM where present
Outline: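 Green signal from SNAP-549-labelled MS2 coat protein was normalised to red-channel RNA signal and to the median Fmax of control clusters. The protein was titrated from 0.7 or 1.5 nM, doubling to 3 µM, without and then with constant ligand, over designs transcribed by stalled E. coli RNA polymerase on Illumina sequencing-chip clusters, in 100 mM Tris-HCl pH 7.5, 80 mM KCl, 4 mM MgCl2, BSA, DTT, yeast tRNA and Tween-20. The apparent Kd is the median of filtered per-cluster binding-curve fits.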

[1] = designed as: OFF switch for flavin mononucleotide, no ligand
[2] = ligand present: flavin mononucleotide, designed as: OFF switch for flavin mononucleotide
[3] = designed as: ON switch for flavin mononucleotide, no ligand
[4] = ligand present: flavin mononucleotide, designed as: ON switch for flavin mononucleotide

GGAUGACAAAGUCAUCCAAUACGAACAUGAGGAUCACCCAUGUAGGAUAUGCUACUCAAAGAGUAGCAGAAGGACAUGUGUCUU
apparent Kd [1]: 30 nM
apparent Kd [2]: 143 nM

GUCGUGUGAGGAUAUGAUUUUUCGGCGGGAUUGCGACUGCUUCAGAAGGCACAUGAGGAUCACCCAUGUUUGUC
apparent Kd [1]: 10.6 nM
apparent Kd [2]: 21.2 nM

CCGCAUAAGCAGGAUAUCGUAUCGGAUACGAUACGAGAAGGGUUUACAUGAGGAUCACCCAUGUUCCUUAGCGG
apparent Kd [1]: 29.7 nM
apparent Kd [2]: 48.1 nM

AACAAUUAGUAAGGAUAUACUAGCGAUUAGCUUGUAGAAGGUACAGUCUUAUGUAUAACAAAUUAACAUGAGGAUCACCCAUGU
apparent Kd [3]: 10.4 nM
apparent Kd [4]: 7.88 nM

GGCAAAUGAGCAGGAUAUACAGUACAUGCCUAAUGGACUCACGCACAUGAGGAUCACCCAUGUACGUAGAAGGGCUCCGAGGAG
apparent Kd [1]: 15.2 nM
apparent Kd [2]: 19.1 nM

UGAUCGAGAGAUCUUAGAUUCUGGUAGGAUAUACAUUAUGAAAACUUUACAUGAGGAUCACCCAUGUAGAAGGACUAGAGUCUA
apparent Kd [1]: 7.74 nM
apparent Kd [2]: 9.74 nM

AAAUGCUUGUCGAUGCUCGACAUGAGGAUCACCCAUGUAUAGCAGGAUAUGCAGAACUGACUCGUGCAGAAGGGCUAUACCUAA
apparent Kd [1]: 23.2 nM
apparent Kd [2]: 69.6 nM

GGAUGGUAGGGAGGAUAUGACAUGAGGAUCACCCAUGUGAAACGUCCUAGGUCAGAAGGCCCAUAAGUCAAAACCCAAAAUGUG
apparent Kd [1]: 16.7 nM
apparent Kd [2]: 153 nM

GAUGAGGUAGGAUAUACGAUAAUAUAGGGUAGAUAUAUAACACAUGAGGAUCACCCAUGUAGAAGGACCAGUAG
apparent Kd [1]: 33.5 nM
apparent Kd [2]: 73.4 nM

CUAUUACGAGGAUAUGAUUUAAAUAACAUGAGGAUCACCCAUGUUUUUACGUUAUUAUGUUUAGAAGGCGUAUUGU
apparent Kd [1]: 50.1 nM
apparent Kd [2]: 31.4 nM

CGCCGACAUGAGGAUCACCCAUGUCACAUCUGGUCAGGAUAUGGUAUGAUUUGGCUAUUGCCAGAAGGGACCUCAG
apparent Kd [3]: 48.9 nM
apparent Kd [4]: 28 nM

AUAUUCAGAGGAUAUGCGCAUAGAUAAGACUUUUUUUCUUAACAUGAGGAUCACCCAUGUAGAAGGCUGUAAUA
apparent Kd [1]: 20.1 nM
apparent Kd [2]: 17.5 nM

GGAGACCUCACAGGAUAUGCUGGACUUUGUCCAGCAGAAGGGUGAACAUGAGGAUCACCCAUGUUGGUCUCCAAAAUAUUUAAU
apparent Kd [3]: 882 nM
apparent Kd [4]: 108 nM

CGUGGACUAGGAUAUUUACGAGGCUACAUGAGGAUCACCCAUGUGUUCUCGAGUACCAUGAAAGAAGGAGUAGCGA
apparent Kd [1]: 12.6 nM
apparent Kd [2]: 14 nM

CCACCAAUCGAGAAGGGCCCAUGUGCUACAUCGGCAGGAUAUCGACAUGAGGAUCACCCAUGUUGGCGAUCCUUUUUGGCGGAC
apparent Kd [1]: 176 nM
apparent Kd [2]: 35.9 nM

CAGCAUCAUGUAGGAUAUGCGUGGCGAAGCUAUGCAGAAGGACAUGAGGAUCACCCAUGUCUUACCUAGCGUACUAGGUUGCUG
apparent Kd [1]: 7.3 nM
apparent Kd [2]: 16.6 nM

GCGAGUAAAGCAGGAUAUCUAUUGUCUCGGAAACAUGAGGAUCACCCAUGUAGAGAAGGGCUAAGUCAUACAAUUCGAACUCGC
apparent Kd [1]: 11.2 nM
apparent Kd [2]: 10.8 nM

GGGUUACAUGAGGAUCACCCAUGUGAGGAUAUGAUACUAUGUACUUCGGUACAUAGUAUCAGAAGGCACAUCCC
apparent Kd [1]: 36.5 nM
apparent Kd [2]: 72.7 nM

UUAAUAAUACAAGGAUAUCAAUUGUUCUUAAGACAUACAUGAGGAUCACCCAUGUUAAUAUAUGUUGAGAAGGUGUAUUUUCAG
apparent Kd [3]: 35.7 nM
apparent Kd [4]: 26.7 nM

AAGAAGUCAGGAUAUGCAUGGCGGGACUUGCGUCGUGGCGUGCAGAAGGGACAUGAGGAUCACCCAUGUAAAGC
apparent Kd [1]: 49.8 nM
apparent Kd [2]: 42.4 nM

GAAGAGACAGGAUAUACAUGAGGAUCACCCAUGUGAGGAUGUUGGAGGCGGAGGAGGUGUAGAAGGGUCAAAGA
apparent Kd [1]: 31.2 nM
apparent Kd [2]: 28.7 nM

UCGUUGUCAGGAUAUCGUGUAUACAACUUUAGUUUUAUGUUCGAGAAGGGACAUGAGGAUCACCCAUGUUACGU
apparent Kd [1]: 65 nM
apparent Kd [2]: 239 nM

UGUCCUUGAGGCUCGGACGUGUCGCCAGAAGGCAAUUUCUGACAUGAGGAUCACCCAUGUCCAAUUGAGGAUAUGGCUGCGAAG
apparent Kd [3]: 27.2 nM
apparent Kd [4]: 7.52 nM

AGCACGAAAGUGCAACGAUGUACGAGAAGGACAUGAGGAUCACCCAUGUCGCUGUAACAGCAAAUGUAGGAUAUCGUACAUCGA
apparent Kd [1]: 5.14 nM
apparent Kd [2]: 5.7 nM

GUUGGGCCUCCCUCUCCACGUUCAACAUGAGGAUCACCCAUGUAGGAUAUCGUUUGUUUUUUUUACGAGAAGGGCGUACUUCCC
apparent Kd [1]: 8.99 nM
apparent Kd [2]: 8.06 nM

AAUAACAGAGGAUAUACUAUUUUAUGUGUUUGUUGUUUUAAACAUGAGGAUCACCCAUGUAGAAGGCUGAGUAA
apparent Kd [1]: 24.3 nM
apparent Kd [2]: 30.4 nM

UGUGCCUCGAGAGGAUAUAACAUGAGGAUCACCCAUGUAACAGAGGUGGAAACACCUCUGAAAUGUUAGAAGGCUCGAGGCACA
apparent Kd [1]: 46.6 nM
apparent Kd [2]: 57 nM

GCGUGACAUGAGGAUCACCCAUGUACUCGAGAAAUCGAGUGUAGAAGGGUGACCGGUCGUUUGGCACAGGAUAUACACGCUGUG
apparent Kd [3]: 27.3 nM
apparent Kd [4]: 16.3 nM
